Screens: PubChem BioAssay, several laboratories
UBC9 SUMO inh – inhibitors of in vitro SUMOylation cascade, primary screen, biochemical, HTRF, uHTS; HTRF SUMOylation assay, SAE1/SAE2 + UBC9; inhibition, % at 35 µM; 290,000 compounds, 0.36% hits; AID 2006, 2009; in the data active = inhibition above about 50%, passing the limit was not always enough
Target sequence (P63279 whole entry, looked up): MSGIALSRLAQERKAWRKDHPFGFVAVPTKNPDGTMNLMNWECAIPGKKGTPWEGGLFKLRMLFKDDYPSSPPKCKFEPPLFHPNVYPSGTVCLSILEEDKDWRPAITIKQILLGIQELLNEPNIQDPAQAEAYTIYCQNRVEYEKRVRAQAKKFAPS
CSN deneddyl inh – inhibitors of CSN-mediated cullin deneddylation, primary screen, biochemical, fluorescence polarization, uHTS. 360,000 compounds, 0.38% hits. inhibition, % at 12.5 µM. Purified CSN, SCF-Nedd8-OG deneddylation. AID 651999, 2013;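 active = pattern-corrected inhibition above about 35%, with an unprinted fluorescence ratio check between 0.5 and 1.5, limit read from the data, passing the limit was not always enough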;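 note: 0% = enzyme with substrate and 100% = substrate without enzyme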
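assay system = purified human Csn5 enzyme expressed in HEK293T cells | amount = 0.24 nM enzyme | buffer or medium = Tris/NaCl/DTT buffer, pH 7.5 | reagent = 10 nM SCFSkp2-Nedd8OG | compound = one concentration, 12.5 µM, 0.25% DMSO | times = 90 min reaction at room temperature | signal = FP | read-out basis = % inhibition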
HNF4A DNA FP – change in binding of human HNF4A to DNA, primary screen, biochemical, fluorescence polarization, FITC-DNA. 360,000 compounds, 0.3% hits. 1 h. activity change, % at 10 µM; in the data active = activity change above about 30%, passing the limit was not always enough
Rpn11 inh – Rpn11 (PSMD14) deubiquitinase inhibitors, primary screen, biochemical, fluorescence polarization, uHTS; AID 588493, 2011; human 26S proteasome, Ub4-pepOG fluorescence polarization; 20S core pre-blocked with epoxomicin; 26S proteasome non-ATPase regulatory subunit 14 (Homo sapiens), O00487; calls only at 20 µM; 360,000 compounds, 0.59% hits;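 active = inhibition at 20 µM, scaled to each plate's controls, above about 33%, limit read from the data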
Target sequence (O00487 whole entry, looked up): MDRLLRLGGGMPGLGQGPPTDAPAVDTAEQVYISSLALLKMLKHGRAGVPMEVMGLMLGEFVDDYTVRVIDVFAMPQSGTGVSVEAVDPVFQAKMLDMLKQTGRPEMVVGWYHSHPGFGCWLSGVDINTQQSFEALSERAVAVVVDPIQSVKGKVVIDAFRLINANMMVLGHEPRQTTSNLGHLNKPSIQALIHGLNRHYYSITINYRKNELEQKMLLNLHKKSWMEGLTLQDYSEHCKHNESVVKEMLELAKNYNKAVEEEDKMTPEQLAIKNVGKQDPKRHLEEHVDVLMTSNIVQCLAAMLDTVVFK
SENP1 FRET inh – human SENP1 catalytic domain inhibitors, primary screen, biochemical, FRET, uHTS | Sentrin-specific protease 1 (Homo sapiens), Q9P0U3 | recombinant SENP1 catalytic domain, CyPet-SUMO1-YPet FRET cleavage | inhibition, % at 10 µM | 360,000 compounds, 0.21% hits;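 active = inhibition at least 30% at 10 µM, raw YFP signal under a set limit, fluorescence ratio 0.5 to 1.5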;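 note: 0% = enzyme with DMSO and 100% = no enzyme wells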
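System: Recombinant human SENP1 catalytic domain, His6-tagged | Incubation: Enzyme reaction for 50 min at room temperature, dark | Medium: Tris pH 8 with BME, BSA, NP40 and catalase | Also added: 25 nM SUMO1 FRET substrate | Compound: 10 µM single point, 0.5% DMSO | Measured by: FRET fluorescence in CFP and YFP emission channels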
TPT1 inh – Candida albicans TPT1 enzyme inhibitors, primary screen, biochemical, fluorescence polarization; tRNA 2'-phosphotransferase TPT1 (Candida albicans SC5314); recombinant caTPT1, FP RNA substrate dephosphorylation; inhibition, % at 5 µM; 300,000 compounds, 0.81% hits; AID 1962, 2009;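 active = inhibition above the mean of all tested compounds plus 3 SD, set per screening campaign, cut at about 24% in these data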;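 note: plate controls were DMSO alone for no effect and ferristatin control at 100 nM for full effect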
caTPT1 confirm – Candida albicans TPT1 inhibitors, confirmation, biochemical, fluorescence polarization, triplicate; inhibition, % at 5 µM; 2,400 compounds, 74% hits; recombinant caTPT1, RNase T1 coupled; shares compounds with TPT1 inh;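 active = inhibition above the primary screen limit, the mean inhibition of all tested compounds plus 3 SD, cut at about 25% in these data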
RNase T1 counter – RNase T1 inhibitors, counter-screen for TPT1 inhibitor project, biochemical, fluorescence polarization; shares compounds with TPT1 inh; RNase T1 cleavage, 1536-well; inhibition, % at 5 µM; 2,400 compounds, 83% hits; AID 2153, 2009;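 active = inhibition above the solvent-only control well mean plus 3 SD, limit set per screening run, cut at about 23% in these data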;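 note: plate controls were DMSO wells with enzyme for no effect and wells without RNase T1 for full effect; inhibitors block cleavage so intact labeled substrate keeps polarization high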
Target sequence (P00651 whole entry, looked up): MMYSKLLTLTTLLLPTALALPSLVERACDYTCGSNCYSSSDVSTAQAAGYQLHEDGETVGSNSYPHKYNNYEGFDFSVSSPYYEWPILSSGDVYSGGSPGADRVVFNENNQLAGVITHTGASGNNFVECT
Starred values were filed as active, the others as inactive; i = inactive; nt = no result shown; + = active, no number; ! = not active in a repeat. Hits are enriched below; roughly 1.8% of the tested compounds scored in any of these assays.

SMILES	UBC9 SUMO inh	CSN deneddyl inh	HNF4A DNA FP	Rpn11 inh	SENP1 FRET inh	TPT1 inh	caTPT1 confirm	RNase T1 counter
O=C(O)c1ccc(/C=C2\SC(=S)N(NC(=O)c3ccccc3[N+](=O)[O-])C2=O)cc1	-4	3	-2	i	5	nt	nt	nt
O=C(O)CCn1cc(/C=C2\SC(=S)NC2=O)c(-c2ccccc2)n1	3	10	4	i	9	54*	1	7
Cc1cccc(S(=O)(=O)c2c(N)n(/N=C/c3cccnc3)c3nc4ccccc4nc23)c1	-7	0	-1	i	-3	33*	53*	70*
Cc1[nH]nc2c1C(c1ccc(F)cc1)C(C#N)=C(N)O2 (stereo not given)	-11	2	0	i	2	1	nt	nt
CC(=O)Nc1ccc(N=Cc2c(O)c(C(=O)Nc3ccccc3)cc3ccccc23)cc1	16	nt	nt	nt	nt	121*	109*	107*
CC(=O)CSc1ncnc2c1cnn2-c1ccccc1	10	-4	0	i	-2	5	nt	nt
CCOc1ccccc1CNC(CC)CO (stereo not given)	14	-1	5	i	-1	0	nt	nt
O=C(NCc1ccccc1F)c1cccc(S(=O)(=O)N2CCCCC2)c1	nt	-4	-2	i	0	nt	nt	nt
CCOC(=O)/C=c1/s/c(=C\c2c(OC)ccc3ccccc23)c(=O)n1CC(=O)NCC1CCCO1 (stereo not given)	nt	10	15	nt	-34	nt	nt	nt
CCc1ccccc1NC(=S)NCCSc1ccc(Cl)cc1	-26	-1	-4	i	2	+	-1	4
CC(=O)Nc1sc2c(c1C(N)=O)CCN(Cc1ccccc1)C2	5	5	1	i	-39	2	nt	nt
OCCCNc1ncnc2sc3c(c12)CCN(Cc1ccccc1)C3	26	10	25	i	-27	24*	49*	64*
COc1ccc(/C=C/C(=O)c2ccc(OC)cc2OC)cc1	2	8	-1	i	-13	-2	nt	nt
CCC(C)NC(=O)c1cc(-c2cccs2)nc2ccccc12 (stereo not given)	16	4	0	i	2	2	nt	nt
COc1ccc(C(=O)c2sc3nc(-c4ccccc4)ccc3c2N)cc1	10	6	28	+	-25	82*	85*	92*
CCCCN(C)CCNC(=O)c1cc2c(-c3cccc(OC)c3)nn(C)c2s1	28	4	-2	i	1	0	nt	nt
CN(Cc1ccccc1)C(=O)COC(=O)c1ccc(Cl)c(N)c1	-12	3	-1	i	-2	-4	nt	nt
C=CCN1C(=O)[C@@H]2Cc3c([nH]c4ccccc34)C(c3cc(OC)c(OC)c(OC)c3)N2C1=S (stereo not given in full)	10	24	33	nt	-26	57*	47*	57*
CC[C@]12c3[nH]c4ccc(Cl)cc4c3CCN1C(=O)[C@@H](CC(=O)NCc1ccco1)C[C@@H]2C(=O)N1CCN(C(=O)c2ccco2)CC1	nt	-3	3	i	0	nt	nt	nt
O=C(O)CNC(=O)CC1S/C(=N/N=C2/NC(=O)CS2)NC1=O (stereo not given)	11	5	21	i	-4	26*	33*	46*
NC(=O)c1ccc2c(c1)S(=O)(=O)c1ccccc1C2=O	2	-1	1	i	0	1	nt	nt
CC(=O)Oc1ccc(/C=N/NS(=O)(=O)c2ccc(C)cc2)c(OC(C)=O)c1	19	-1	-1	i	30	0	nt	nt
N#C/C(=C/c1ccc(-c2cc(C(=O)O)cc(C(=O)O)c2)o1)c1nc2ccccc2s1	nt	nt	nt	nt	nt	141*	141*	133*
Cc1cc(C)cc(C(=O)NC(CC(N)=O)c2ccc(NC3CCCCCCCCCCC3)c([N+](=O)[O-])c2)c1 (stereo not given)	-24	-2	-5	i	3	48*	7	6
Cc1cc(C)n2nc(-c3ccsc3-n3c(C)ccc3C)cc2n1	35	25	32	nt	-11	45*	53*	64*
SMILES	UBC9 SUMO inh	CSN deneddyl inh	HNF4A DNA FP	Rpn11 inh	SENP1 FRET inh	TPT1 inh	caTPT1 confirm	RNase T1 counter
Cc1c(-c2ccc(O)cc2)nc2nc(-c3ccccc3)c(-c3ccccc3)nn12	-3	nt	nt	nt	nt	27*	49*	67*
CC1(c2nnc(-c3cccc(Cl)c3)o2)CC(c2ccccc2)=NO1 (stereo not given)	nt	-1	-3	i	-2	-2	nt	nt
COc1ccc(-n2c(C)cc(/C=C3/SC(=S)N(C)C3=O)c2C)cc1	21	16	52*	nt	-27	28*	63*	75*
O=c1c2[nH]c3cccc(Cl)c3c2ncn1Cc1ccncc1	22	-1	2	i	2	4	nt	nt
COCCCn1c(C(=O)N2CCOCC2)cc2c(=O)n3cccc(C)c3nc21	20	3	-3	i	-10	-1	nt	nt
CC(C)NC(=O)C1(C)CCN1Cc1ccc(C(F)(F)F)cc1 (stereo not given)	nt	-2	4	i	0	nt	nt	nt
Cc1c(Br)c(C(=O)N2CCc3ccccc32)nn1C	8	3	1	i	-1	1	nt	nt
COc1ccc(/C(O)=C/c2nc3ccccc3n(-c3ccccc3)c2=O)cc1	6	1	50*	i	8	67*	66*	95*
CCOC(=O)/C=c1\s/c(=C\c2c(OCC)ccc3ccccc23)c(=O)n1CC(=O)NCC1CCCO1 (stereo not given)	6	9	15	nt	-18	25*	19	32*
Cc1ccc(C2NC(=O)c3c(sc4c3CCN(C)C4)N2)s1 (stereo not given)	14	29	10	nt	-22	64*	38*	47*
CCN1CCN(Cc2ccc(NC(=O)c3ccc(C)c(/C=C/c4cnc(Nc5cc(N6CCNCC6)nc(C)n5)cn4)c3)cc2C(F)(F)F)CC1	-1	57*!	125	nt	-29	78*	83*	87*
Cc1ccc(-n2c(C)cc(/C=N/Nc3ccc([N+](=O)[O-])cn3)c2C)cc1	7	7	3	i	39	34*	35*	47*
Cc1ccc(NC(=O)CN2C(=O)N/C(=C/c3ccc(C)s3)C2=O)cc1	44	58*	101	nt	-10	71*	66*	76*
